Measured values from different studies.
Lines come from different studies, so protocols differ.
ABCB11: Bile salt export pump (ABCB11, Homo sapiens, UniProt O95342)
KCNH2: Voltage-gated inwardly rectifying potassium channel KCNH2 (KCNH2, Homo sapiens, UniProt Q12809)

Structure (SMILES) | target or system | test | system | setting | quantity | value
CC(C)NC(=O)COc1cccc(-c2nc(Nc3ccc4[nH]ncc4c3)c3ccccc3n2)c1 | ABCB11 | transporter uptake, inhibitor, radiometric |  |  | IC50 | > 1 µM
COc1cc(N)c(Cl)cc1C(=O)NC1CCN(CCCOc2ccc(F)cc2)CC1OC (stereo not drawn) | KCNH2 | ion current, inhibitor, patch clamp | HEK293 | 50 nM | inhibition | 60.7%
CC(C)n1cc(C#N)c2cc(-n3cc(C(=O)O)cn3)ccc21 |  |  | human, plasma | oral, 100 mg, single dose, fasted, healthy volunteers | Tmax | 2.99 h
CCn1c(=O)c(-c2cc[nH]n2)cc2c(C)nc(N)nc21 | RD | cell growth or viability, MTT |  |  | CC50 | 6.53 µM
O=C(COc1ccc(Cl)cc1)NC12CC(c3nnc([C@H]4C[C@@H](OC(F)(F)F)C4)o3)(C1)C2 |  |  | human, plasma | oral, 45 mg, multiple doses, once daily, steady state, healthy volunteers | Tmax | 4.03 h
CCOC(=O)C1=C(CN2CCC[C@@H]2C(=O)Nc2ccc(B(O)O)cc2)NC(c2nccs2)=N[C@H]1c1ccc(F)cc1Br | KCNH2 | ion current, inhibitor, patch clamp | HEK293 | 100 µM, pH 7.4 | inhibition | 94.8%
COc1ccc2c(c1)CN(C(=O)CCN1CCC(Cc3ccccc3)CC1)CC[S@@+]2[O-] |  |  | male human, plasma | intravenous, 0.6 mg/kg, healthy volunteers | Tmax | 0 h
CC(C)n1ncc2c(C(=O)NCC3(C)CNC3)cc(C3CC3)nc21 | RD | cell growth or viability, neutral red |  |  | CC50 | > 100 µM
O=C(Cn1ccnc1[N+](=O)[O-])NCc1ccccc1 | LLC-MK2 | cell growth or viability |  |  | CC50 | 257 µg/mL
COc1cccc(OC)c1-c1cc(C(=O)NC2(C(=O)O)C3CC4CC(C3)CC2C4)nn1-c1ccc(C(=O)N(C)CCCN(C)CCCN(C)C(=O)CN2CCN(CC(=O)[O-])CCN(CC(=O)[O-])CCN(CC(=O)[O-])CC2)cc1C(C)C.[177Lu+3] (stereo not drawn) | HT-29 |  | bone | 4 h, tumour-bearing | tracer uptake | 1.8 %ID/g
NC/C(=C\F)COc1cccc(Cn2c(=S)[nH]c(=O)c3[nH]cnc32)c1 | ABCB11 | transporter uptake, inhibitor, radiometric |  | 30 µM | inhibition | < 50%
Cn1c(=O)c2[nH]cnc2n(C)c1=O |  |  | male Sprague-Dawley rat, plasma | intravenous, 11.25 mg/kg | MRT(0-inf) | 6.51 h
CC(=O)N1CCC(C(=O)N2CCN3C(=O)c4cc(-c5ccccc5)ccc4NC(=O)C3C2)CC1 (stereo not drawn) | KCNH2 | ion current, inhibitor, patch clamp | HEK293 | 1 µM | inhibition | 5.6%
C[C@H]1Oc2cc(cnc2N)-c2c(nn(C)c2C#N)CN(C)C(=O)c2ccc(F)cc21 |  |  | Sprague-Dawley rat, plasma | intravenous, 1 mg/kg, single dose | MRT(0-inf) | 4.96 h
COc1nc(-c2cccc(-c3ccccc3)c2C)ccc1CNCCNC(=O)CCCCCCCCCCC(=O)N1CCN(CCNC(=O)c2cc3c(=O)n4cccc(C)c4nc3n(CCc3cccs3)c2=N)CC1 |  |  | male Sprague-Dawley rat, plasma | intraperitoneal, 4 mg/kg | MRT(0-t) | 7.1 h
N[C@H]1C(O)O[C@H](CO)[C@@H](O)[C@@H]1O (stereo partly drawn) | Caco-2 | cell growth or viability, CCK-8 |  | 20 mM | viability | 101%
COc1cc(N)c(Cl)cc1C(=O)NC1CCN(CCCOc2ccc(F)cc2)CC1OC (stereo not drawn) | KCNH2 | ion current, inhibitor, patch clamp | HEK293 | 1 nM, pH 7.4 | inhibition | 8.73%
CN1C[C@H](COc2nccc3c(NCc4ccco4)cc(Cl)nc23)OC1=O | KCNH2 | ion current, inhibitor | HEK293 | 1 µM | inhibition | 8.8%
